ChEMBL document CHEMBL1143048, “Inhibition of monoamine oxidase B by selected benzimidazole and caffeine analogues” (Bioorg Med Chem, 2007)
Active and inactive are the calls of the source. The rule behind the calls is not given here.

Tests used:
[1] = Inhibition baboon liver mitochondrial MAOB; parameters: species or system Papio hamadryas
Method in brief: (§1)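 Mitochondrial fraction from baboon liver was used as the enzyme source, without MAO-A inactivation. Incubations were run in 100 mM sodium phosphate, pH 7.4, with 0.15 mg protein/mL, MMTP at four levels (30–120 μM), three inhibitor levels, and 4% DMSO final, for 15 min at 37 °C. Reactions were stopped with perchloric acid. MMDP⁺ was read at 420 nm, and Lineweaver-Burk plots were constructed.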

Papio hamadryas = species on record: Papio hamadryas; assay: Inhibition baboon liver mitochondrial MAOB upto 50 uM; method in brief: as §1

Ki [1] [µM]	Activity (Papio hamadryas)	Structure (SMILES)
3.26		Cc1ccc(/C=C/c2nc3ccccc3n2C)cc1
11.3		Cn1c(=O)c2c(nc(/C=C/c3ccsc3)n2C)n(C)c1=O
39.7		Cn1c(=O)c2c(nc(/C=C/c3ccco3)n2C)n(C)c1=O
0.086		Cn1c(=O)c2c(nc(/C=C/c3cccc(Br)c3)n2C)n(C)c1=O
	inactive	CCn1c(=O)c2c(nc3c4ccccc4ncn32)n(CC)c1=O
39.9		Cn1c(=O)c2c(nc3c4ccccc4ncn32)n(C)c1=O
0.43		Cn1c(/C=C/c2ccc(C(F)(F)F)cc2)nc2ccccc21
1220		Cc1nc2ccccc2[nH]1
2.54		Cn1c(/C=C/c2ccc(Br)cc2)nc2ccccc21
5.82		COc1ccc(/C=C/c2nc3ccccc3n2C)cc1
1.58		Cn1c(=O)c2c(nc(/C=C/c3cccs3)n2C)n(C)c1=O
15		Cn1c(/C=C/c2ccc(F)cc2)nc2ccccc21
2.83		Cn1c(/C=C/c2ccc(Cl)cc2)nc2ccccc21
0.239		Cn1c(=O)c2c(nc(/C=C/c3cc(C(F)(F)F)cc(C(F)(F)F)c3)n2C)n(C)c1=O
0.036		Cn1c(=O)c2c(nc(/C=C/c3ccc(Cl)c(Cl)c3)n2C)n(C)c1=O
2080		Cn1cnc2ccccc21
18.7		Cn1c(/C=C/c2ccccc2)nc2ccccc21
